# ChEMBL document CHEMBL3817745, “Structure-Activity Relationship for the 4(3H)-Quinazolinone Antibacterials” (J Med Chem, 2016)
# The source made the active and inactive calls. The rule behind the calls is not given here.
# Key:
# [1] = system: Staphylococcus aureus; assay: Antibacterial activity against methicillin-susceptible Staphylococcus aureus ATCC 29213 incubated for 16 to 20 hrs by microdilution method; format: functional
# [2] = system: Mus musculus; assay: AUC (0 to last) in ICR mouse peritonitis model infected with methicillin resistant Staphylococcus aureus ATCC 27660 at 5 mg/kg, iv administered as single dose measured up to 8 hrs by UPLC analysis; format: ADME, organism-based; design: dose 5 mg/kg, route intravenous, time 0 - last; details: in vivo
# In short: (§1)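 Fast PK: female ICR mice (n = 2 per time point) given single tail-vein iv injection at 5, 10 or 20 mg/kg in 25% DMSO/65% propylene glycol/10% water (2.5, 5 or 10 mg/mL); terminal cardiac blood at 5 min, 40 min, 2, 4, 8 h; plasma analysed by UPLC with internal standard calibration.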
# [3] = system: HepG2; assay: Cytotoxicity against human HepG2 cells incubated for 16 hrs by XTT assay; format: cell-based; details: HepG2, 16 h
# In short: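 HepG2 cells were tested with an XTT viability read-out, in triplicate. IC50 was obtained by nonlinear regression.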
# [4] = Hemolytic activity against human RBC at 64 ug/ml relative to control; format: ADME, cell-based, Erythrocyte; details: erythrocyte
# In short: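 Hemolysis was measured at a fixed 64 μg/mL on a 10% red-cell suspension from heparinized human blood. Triton-X served as the positive control, and results are given as percent hemolysis.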
# [5] = system: Staphylococcus aureus; assay: Antibacterial activity against mecA-positive methicillin/oxacillin/tetracycline-resistant Staphylococcus aureus ATCC 27660 incubated for 16 to 20 hrs by microdilution method; format: functional
# [6] = system: Staphylococcus aureus; assay: Antibacterial activity against mecA-positive multidrug resistant Staphylococcus aureus COL NRS100 incubated for 16 to 20 hrs by microdilution method; format: functional
# [7] = system: Staphylococcus aureus; assay: Antibacterial activity against vancomycin/methicillin-resistant Staphylococcus aureus VRS1 clinical isolate incubated for 16 to 20 hrs by microdilution method; format: functional
# [8] = system: Staphylococcus aureus; assay: Antibacterial activity against vancomycin/methicillin-resistant Staphylococcus aureus VRS2 clinical isolate incubated for 16 to 20 hrs by microdilution method; format: functional
# [9] = system: Staphylococcus epidermidis; assay: Antibacterial activity against Staphylococcus epidermidis ATCC 35547 incubated for 16 to 20 hrs by microdilution method; format: functional
# In short: (§2)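 CLSI broth microdilution. 2-fold serial dilutions were made in cation-adjusted Mueller–Hinton broth, with 5% lysed horse blood added for Streptococcus strains, in triplicate. Inoculum 5×10^5 CFU/mL. Plates incubated 36 °C for 16–20 h. MIC taken as the lowest concentration visibly inhibiting growth.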
# [10] = system: Streptococcus oralis; assay: Antibacterial activity against Streptococcus oralis ATCC 9811 incubated for 16 to 20 hrs by microdilution method; format: functional; in short: as §2
# [11] = system: Streptococcus pyogenes; assay: Antibacterial activity against Streptococcus pyogenes ATCC 49399 incubated for 16 to 20 hrs by microdilution method; format: functional; in short: as §2
# [12] = system: Bacillus cereus; assay: Antibacterial activity against Bacillus cereus ATCC 13061 incubated for 16 to 20 hrs by microdilution method; format: functional; in short: as §2
# [13] = system: Bacillus licheniformis; assay: Antibacterial activity against Bacillus licheniformis ATCC 12759 incubated for 16 to 20 hrs by microdilution method; format: functional; in short: as §2
# [14] = system: Enterococcus faecalis; assay: Antibacterial activity against methicillin-susceptible Enterococcus faecalis ATCC 29212 incubated for 16 to 20 hrs by microdilution method; format: functional; in short: as §2
# [15] = system: Enterococcus faecalis; assay: Antibacterial activity against vancomycin-resistant Enterococcus faecalis 99 clinical isolate incubated for 16 to 20 hrs by microdilution method; format: functional
# [16] = system: Enterococcus faecium; assay: Antibacterial activity against Enterococcus faecium NCTC 7171 incubated for 16 to 20 hrs by microdilution method; format: functional; in short: as §2
# [17] = system: Klebsiella pneumoniae; assay: Antibacterial activity against Klebsiella pneumoniae ATCC 700603 incubated for 16 to 20 hrs by microdilution method; format: functional; in short: as §2
# [18] = system: Acinetobacter baumannii; assay: Antibacterial activity against Acinetobacter baumannii ATCC 17961 incubated for 16 to 20 hrs by microdilution method; format: functional; in short: as §2
# [19] = system: Pseudomonas aeruginosa; assay: Antibacterial activity against Pseudomonas aeruginosa […] incubated for 16 to 20 hrs by microdilution method; format: functional; in short: as §2
# [20] = system: Escherichia coli; assay: Antibacterial activity against Escherichia coli ATCC 25922 incubated for 16 to 20 hrs by microdilution method; format: functional; in short: as §2
# [21] = system: Klebsiella aerogenes; assay: Antibacterial activity against Enterobacter aerogenes ATCC 35029 incubated for 16 to 20 hrs by microdilution method; format: functional; in short: as §2
# [22] = system: Staphylococcus aureus; assay: Antibacterial activity against Staphylococcus aureus COL expressing pbpA antisense plasmid assessed as increase in zone of inhibition after 18 to 20 hrs in presence of xylose; format: functional, organism-based
# In short: (§3)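 MRSA COL strains carrying pbpA, pbp2, mecA or pbp3 under antisense control were grown overnight on agar with 34 μg/mL chloramphenicol. Molten chloramphenicol agar with 0 or 50 mM xylose was seeded at 1×10^7 CFU/mL and set. Compound (10 μL) was spotted on the agar, and plates were incubated 36 °C for 18–20 h. Susceptibility with and without xylose induction was compared.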
# [23] = system: Staphylococcus aureus; assay: Antibacterial activity against Staphylococcus aureus COL expressing pbp2a antisense plasmid assessed as increase in zone of inhibition after 18 to 20 hrs in presence of xylose; format: functional, organism-based; in short: as §3
# [24] = system: Staphylococcus aureus; assay: Antibacterial activity against Staphylococcus aureus COL expressing pbp2 antisense plasmid assessed as increase in zone of inhibition after 18 to 20 hrs in presence of xylose; format: functional, organism-based; in short: as §3
# [25] = system: Staphylococcus aureus; assay: Antibacterial activity against Staphylococcus aureus COL expressing pbp3 antisense plasmid assessed as increase in zone of inhibition after 18 to 20 hrs in presence of xylose; format: functional, organism-based; in short: as §3
# [26] = system: Mus musculus; assay: AUC (0 to last) in ICR mouse peritonitis model infected with methicillin resistant Staphylococcus aureus ATCC 27660 at 10 mg/kg, iv administered as single dose measured up to 8 hrs by UPLC analysis; format: ADME, organism-based; design: dose 10 mg/kg, time 0 - last, route intravenous; details: in vivo, 8 h; in short: as §1
structure (smiles),measurement,setting,value
CC(=O)Nc1cccc(-n2c(/C=C/c3ccc(C#N)cc3)nc3ccccc3c2=O)c1,MIC,[1],0.25 µg/mL
same,AUClast,[2],38 µg·min/mL
same,IC50,[3],51 µg/mL
same,Activity,[4],< 1%
same,MIC,[5],1 µg/mL
same,MIC,[6],1 µg/mL
same,MIC,[7],4 µg/mL
same,MIC,[8],0.125 µg/mL
same,MIC,[9],0.06 µg/mL
same,MIC,[10],> 128 µg/mL
same,MIC,[11],> 128 µg/mL
same,MIC,[12],> 128 µg/mL
same,MIC,[13],> 128 µg/mL
same,MIC,[14],128 µg/mL
same,MIC,[15],64 µg/mL
same,MIC,[16],> 128 µg/mL
same,MIC,[17],≥ 16 µg/mL
same,MIC,[18],≥ 16 µg/mL
same,MIC,[19],≥ 16 µg/mL
same,MIC,[20],≥ 16 µg/mL
same,MIC,[21],≥ 16 µg/mL
O=c1c2ccccc2nc(/C=C/c2ccccc2F)n1-c1cccc(O)c1,MIC,[1],1 µg/mL
same,MIC,[16],≥ 8 µg/mL
same,MIC,[17],≥ 16 µg/mL
same,MIC,[18],≥ 16 µg/mL
same,MIC,[19],≥ 16 µg/mL
same,MIC,[20],≥ 16 µg/mL
same,MIC,[21],≥ 16 µg/mL
O=c1c2ccccc2nc(/C=C/c2ccccc2)n1-c1cccc(O)c1,MIC,[1],0.5 µg/mL
same,MIC,[16],≥ 8 µg/mL
same,MIC,[17],≥ 16 µg/mL
same,MIC,[18],≥ 16 µg/mL
same,MIC,[19],≥ 16 µg/mL
same,MIC,[20],≥ 16 µg/mL
same,MIC,[21],≥ 16 µg/mL
CCO/N=C(\C(=O)N[C@@H]1C(=O)N2C(C(=O)[O-])=C(Sc3nc(-c4cc[n+](C)cc4)cs3)CS[C@H]12)c1nsc(NP(=O)(O)O)n1,Activity,[22],Active
same,Activity,[23],Active
same,Activity,[24],Active
same,Activity,[25],Active
O=c1c2ccccc2nc(/C=C/c2ccc3c(c2)OCO3)n1-c1cccc(O)c1,MIC,[1],2 µg/mL
same,MIC,[16],≥ 8 µg/mL
same,MIC,[17],≥ 16 µg/mL
same,MIC,[18],≥ 16 µg/mL
same,MIC,[19],≥ 16 µg/mL
same,MIC,[20],≥ 16 µg/mL
same,MIC,[21],≥ 16 µg/mL
CC(=O)NCc1cccc(-n2c(/C=C/c3ccc(C#N)cc3)nc3ccccc3c2=O)c1,MIC,[1],0.015 µg/mL
same,AUClast,[26],142 µg·min/mL
same,IC50,[3],99 µg/mL
same,Activity,[4],< 1%
same,MIC,[16],≥ 8 µg/mL
same,MIC,[17],≥ 16 µg/mL
same,MIC,[18],≥ 16 µg/mL
same,MIC,[19],≥ 16 µg/mL
same,MIC,[20],≥ 16 µg/mL
same,MIC,[21],≥ 16 µg/mL
Nc1ccc(/C=C/c2nc3ccccc3c(=O)n2-c2cccc(O)c2)cc1,MIC,[1],16 µg/mL
same,MIC,[16],≥ 8 µg/mL
same,MIC,[17],≥ 16 µg/mL
same,MIC,[18],≥ 16 µg/mL
same,MIC,[19],≥ 16 µg/mL
same,MIC,[20],≥ 16 µg/mL
same,MIC,[21],≥ 16 µg/mL
O=C(O)c1ccc(/C=C/c2nc3ccccc3c(=O)n2-c2cccc(O)c2)cc1,MIC,[1],> 128 µg/mL
same,MIC,[16],≥ 8 µg/mL
same,MIC,[17],≥ 16 µg/mL
same,MIC,[18],≥ 16 µg/mL
same,MIC,[19],≥ 16 µg/mL
same,MIC,[20],≥ 16 µg/mL
same,MIC,[21],≥ 16 µg/mL
